High-throughput results as filed in PubChem BioAssay.
Only some compounds are listed: those with a hit (about 2.5% of all), similar ones and a draw of the others.
EP2 antag: human EP2 receptor antagonists, primary screen, TR-FRET cAMP, C6 glioma cells | Prostaglandin E2 receptor EP2 subtype (Homo sapiens), P43116 | C6 glioma cells expressing human EP2; cells stimulated with saturating PGE2 | inhibition, % at 25 µM | hit rate 0.52% among 260,000;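 active = percent inhibition above 40 after rounding to a whole number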;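 note: rat C6 glioma host cells with rolipram phosphodiesterase inhibitor present; the protocol text gives 20 µM as final concentration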
PHOSPHO1 block: PubChem AID 1565. Phosphoethanolamine/phosphocholine phosphatase (Homo sapiens), Q8TCT1. recombinant PHOSPHO1, absorbance phosphatase assay. inhibition, % at 13.3 µM. hit rate 1.1% among 290,000; in the data active = inhibition above about 60%
PfG6PD inh: PfG6PD enzyme inhibitors, primary screen, biochemical, fluorescence intensity, uHTS; PfGluPho enzyme, NADPH resazurin-diaphorase fluorescence; inhibition, % at 20 µM; glucose-6-phosphate dehydrogenase-6-phosphogluconolactonase (Plasmodium falciparum 3D7); AID 504690, 2011; hit rate 0.78% among 350,000;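 active = inhibition reaching at least a set limit at 20 µM in the primary screen, cut at about 59% in these data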;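 note: 0% = DMSO wells with substrate and 100% = DMSO wells lacking glucose-6-phosphate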
EP2 mod: EP2 receptor modulators, cAMP readout, primary screen, cell-based, HTRF cAMP, PGE2 stimulation | Prostaglandin E2 receptor EP2 subtype (Homo sapiens), P43116 | EP2-expressing cells, cAMP HTRF FRET, PGE2 co-stimulation | induction, % at 25 µM | hit rate 0.83% among 260,000 | AID 940, 2007;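 active = compounds whose cAMP rise, as percent of the full-agonist control response, exceeds 60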;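 note: rat C6 glioma line stably carrying human EP2 under a CMV promoter; the protocol text gives 20 µM as final concentration; 100% = response of wells given 1 µM PGE2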
HKDC1 inhibitor: HKDC1 hexokinase inhibitors, primary screen, biochemical, fluorescence, uHTS. Q2TB90. recombinant HKDC1, G6PDH/diaphorase resazurin coupled fluorescence. inhibition, % at 20 µM. hit rate 0.16% among 340,000. AID 493160, 2011;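 active = inhibition above about 35% when tested at 20 µM, limit read from the data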;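 note: plate controls were DMSO wells with enzyme for no effect and DMSO wells lacking enzyme for full effect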
Target sequence (Q2TB90 whole entry, looked up): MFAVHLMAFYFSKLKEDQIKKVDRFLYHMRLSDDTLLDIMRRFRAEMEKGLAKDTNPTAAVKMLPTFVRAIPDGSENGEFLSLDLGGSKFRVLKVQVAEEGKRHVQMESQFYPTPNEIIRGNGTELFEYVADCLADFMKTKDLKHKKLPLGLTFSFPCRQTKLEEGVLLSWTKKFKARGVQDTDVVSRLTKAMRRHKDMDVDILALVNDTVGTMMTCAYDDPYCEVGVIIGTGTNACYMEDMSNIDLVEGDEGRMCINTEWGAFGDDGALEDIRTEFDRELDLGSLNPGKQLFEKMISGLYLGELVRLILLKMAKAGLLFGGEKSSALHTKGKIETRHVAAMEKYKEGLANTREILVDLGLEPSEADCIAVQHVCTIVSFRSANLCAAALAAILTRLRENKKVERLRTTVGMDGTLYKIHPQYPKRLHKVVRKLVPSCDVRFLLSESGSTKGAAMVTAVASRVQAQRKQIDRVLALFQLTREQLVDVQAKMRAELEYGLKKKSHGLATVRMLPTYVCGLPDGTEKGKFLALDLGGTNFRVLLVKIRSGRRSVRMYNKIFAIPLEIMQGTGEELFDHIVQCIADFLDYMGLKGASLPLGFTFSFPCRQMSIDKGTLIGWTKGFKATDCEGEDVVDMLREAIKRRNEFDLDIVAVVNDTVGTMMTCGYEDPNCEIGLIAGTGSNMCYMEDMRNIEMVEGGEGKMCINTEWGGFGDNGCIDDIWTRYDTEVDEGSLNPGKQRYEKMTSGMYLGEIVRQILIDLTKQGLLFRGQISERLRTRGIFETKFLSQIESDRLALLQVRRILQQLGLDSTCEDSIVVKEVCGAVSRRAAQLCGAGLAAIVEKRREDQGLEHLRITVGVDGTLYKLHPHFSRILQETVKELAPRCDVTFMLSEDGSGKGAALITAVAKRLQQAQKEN
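Test system: recombinant HKDC1 (HK5) hexokinase enzyme, produced in-house; Amount: enzyme 5 µg/mL final; Buffer or medium: Tris pH 8.0 buffer with MgCl2, Tween-20, BSA, BME; Reagent: glucose and ATP substrates; Doses: 20 µM test compound, 1% DMSO; Incubation: 90 min reaction incubation at room temperature, dark; Detection: resorufin fluorescence at 613 nm.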
Tb hexokinase: Trypanosoma brucei hexokinase 1 inhibitors, primary screen, biochemical, G6PDH-coupled NADH absorbance, MLSCN library; hexokinase 1 [Trypanosoma brucei]; recombinant TbHK1, G6PDH-coupled NADH A340; inhibition, % at 10 µM; hit rate 0.11% among 220,000; AID 1430, 2008;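 active = inhibition of 50% or more in the single-dose primary screen; inactive = inhibition below 50%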
HKDC1 act conf2: HKDC1 hexokinase activators, confirmation, biochemical, single concentration; shares compounds with HKDC1 inhibitor; recombinant HKDC1, G6PDH/diaphorase resazurin fluorescence; active compounds read low; inhibition, % at 20 µM; hit rate 14% among 740; AID 504708, 2011;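 active = inhibition at or below a set negative limit, negative inhibition meaning the enzyme was activated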
PfGluPho conf: PfG6PD inhibitors, hit retest, confirmation, biochemical, fluorescence intensity, single concentration; shares compounds with PfG6PD inh; inhibition, % at 20 µM; hit rate 34% among 2,400; recombinant PfGluPho, NADPH-diaphorase-resazurin fluorescence;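 active = inhibition of at least 50% at 20 µM in any single replicate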;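 note: 0% = DMSO with substrate and 100% = DMSO lacking glucose-6-phosphate substrate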
Diaphorase 10uM: diaphorase inhibitors and chemical oxidizers, confirmation, counter-screen for P. falciparum G6PD inhibitor project, biochemical, fluorescence intensity, 10 µM NADPH | diaphorase-coupled resazurin reduction, NADPH 10 uM | shares compounds with PfG6PD inh | inhibition, % at 20 µM | hit rate 39% among 820;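 active = average inhibition reaching 50% or more with the compound at 20 µM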;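 note: resorufin red fluorescence formed as diaphorase reduces resazurin using NADPH; 0% = DMSO with enzyme and 100% = DMSO without enzyme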
Diaph ctr 30uM: diaphorase inhibitors and chemical oxidizers, confirmation, counter-screen for P. falciparum G6PD inhibitor project, biochemical, fluorescence intensity, 30 µM NADPH. Diaphorase/resazurin coupled assay, resorufin fluorescence. shares compounds with PfG6PD inh. inhibition, % at 20 µM. hit rate 29% among 820;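 active = inhibition averaging 50% or more, tested at 20 µM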;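 note: 0% = DMSO with enzyme and 100% = DMSO wells lacking diaphorase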
Active calls of the source: *; · = no result shown.

SMILES | EP2 antag | PHOSPHO1 block | PfG6PD inh | EP2 mod | HKDC1 inhibitor | Tb hexokinase | HKDC1 act conf2 | others
Cc1ccc(SC2=C(Sc3ccc(C)cc3)C(=O)c3ccccc3C2=O)cc1 | 12 | 25 | 90* | -18 | 66* | -6 | 69 | PfGluPho conf=62*;Diaphorase 10uM=20;Diaph ctr 30uM=-1
CC(=C\c1sc2ccccc2[n+]1CCO)/C=C1/Sc2ccccc2N1CCC(=O)O | 11 | · | · | -11 | · | · | ·
COc1cccc(Nc2nc(-c3sc(NC(=O)c4ccccc4)nc3C)cs2)c1 | 27 | 44 | 25 | 9 | -11 | -11 | ·
COC(=O)c1ccc(CCc2cc(O)c(Br)cc2O)cc1 | · | · | 119* | · | 69* | · | 54 | PfGluPho conf=19
CCC(CC)C(=O)Nc1nnc(-c2ccccc2)s1 | 11 | · | · | -56 | · | · | ·
COc1ccc(N2C3=C(CC4=C2CCCC4=O)C(=O)CCC3)cc1 | 19 | 9 | 97* | 13 | 33 | -5 | 47 | PfGluPho conf=19
O=c1nc(/C=C/c2cc([N+](=O)[O-])ccc2Cl)cc(C(F)(F)F)[nH]1 | 7 | 33 | 13 | 28 | 30 | -6 | 17
NCC(O)CN(c1ccccc1)c1ccccc1 (stereo not given) | 9 | 53 | 9 | -15 | -4 | -3 | ·
Cc1nc2c(O)c3c(c(O)c2nc1C)C1C=CC3CC1 | · | · | 123* | · | 82* | · | 90 | PfGluPho conf=102*;Diaphorase 10uM=95*;Diaph ctr 30uM=89*
O=C1C(=C(I)I)c2ccccc2-c2ccccc21 | · | · | 104* | · | 61* | · | 32 | PfGluPho conf=60*;Diaphorase 10uM=61*;Diaph ctr 30uM=70*
O=C(/C=C/c1ccc(Br)cc1)NC(=S)Nc1ccc(S(=O)(=O)Nc2nccs2)cc1 | 26 | -11 | 3 | -14 | 30 | -26 | 40
Cc1nc2ccc(NC(=O)c3cc(S(=O)(=O)N4CCOCC4)ccc3C)cc2s1 | 13 | 2 | 4 | -8 | -1 | 3 | ·
CCn1c(C)[n+](CC(O)COc2ccc(Cl)cc2)c2ccccc21 (stereo not given) | 8 | · | · | -5 | · | · | ·
Cc1ccccc1NC1=C/C(=N\S(=O)(=O)c2ccc(C(=O)O)cc2)c2ccccc2C1=O | · | 39 | 78* | · | 70* | · | 71 | PfGluPho conf=61*;Diaphorase 10uM=59*;Diaph ctr 30uM=52*
C=CS(=O)(=O)c1c2cc(OC)ccc2nc2ccc(OC)cc12 | · | · | 69* | · | 34 | · | 4 | PfGluPho conf=20
CCc1nnc(NC(=O)CSc2nc3cc(C)c(C)cc3cc2C)s1 | 22 | · | · | 35 | · | · | ·
CCSc1nc2c(c(=O)n(C)c(=O)n2C)n1CC(O)COc1ccc(OC)cc1 (stereo not given) | 13 | · | · | 19 | · | · | ·
CCn1c(SCC(=O)Nc2cc(OC)ccc2OC)nnc1-c1ccccc1 | 17 | · | · | -8 | · | · | ·
COc1ccc(S(=O)(=O)N2CCOCC2)cc1NC(=O)CSc1nc(C)c(C)c(C)n1 | · | · | 35 | · | 16 | · | ·
COc1ccc(Oc2cc(C)nc(Cl)n2)nn1 | 5 | -19 | -4 | -2 | -78 | -2 | -15
COCC(=O)OC1CCn2c1nc1c2C(=O)C(C)=C(NC(C)=O)C1=O (stereo not given) | · | · | 123* | · | 68* | · | 79 | PfGluPho conf=104*;Diaphorase 10uM=99*;Diaph ctr 30uM=89*
O=C1C=C(Nc2ccc(F)cc2)c2ccccc2C1=O | · | · | 8 | · | 42* | · | 4
Cn1c2ccccc2c2ccc3c(c21)C(=O)C=CC3=O | · | · | 81* | · | 37* | · | 0 | PfGluPho conf=53*;Diaphorase 10uM=-40;Diaph ctr 30uM=-7
CCC[n+]1c2ccccc2cc2ccccc21 | · | 14 | 31 | · | 37* | · | 0
O=C1CSC(=S)N1Nc1ccccc1 | · | · | 26 | · | -44 | · | -17
SMILES | EP2 antag | PHOSPHO1 block | PfG6PD inh | EP2 mod | HKDC1 inhibitor | Tb hexokinase | HKDC1 act conf2 | others
Cc1cc(C(=O)CCl)c(C)n1CCc1ccc(Cl)cc1 | 5 | -18 | 17 | -47 | 39* | 3 | 10
Cc1cc(C)c(NS(=O)(=O)c2cccc3cccnc23)c(C)c1 | 1 | -7 | 46 | 16 | -5 | -3 | · | PfGluPho conf=22
COC(=O)CCCC1=CC2=CC(=O)C(C)(OC(=O)c3cccs3)C(=O)C2=CN1Cc1ccco1 (stereo not given) | 29 | 26 | 73* | -4 | 19 | -38 | · | PfGluPho conf=31
O=C1C=C(NCc2ccccc2)c2ccccc2C1=O | 11 | 37 | 118* | -106 | 80* | -11 | 56 | PfGluPho conf=29
Cc1ccc(S(=O)(=O)Nc2ccc(NC(=O)c3ccc(F)cc3)cc2)cc1 | 2 | -20 | 9 | -51 | -8 | 2 | ·
O=C(O)C1Nc2c(O)cc(Cl)c([N+](=O)[O-])c2C2C=CCC12 (stereo not given) | 8 | -45 | 2 | 24 | 32 | 41 | 31
O=C1C(F)=CC(COC(c2ccccc2)(c2ccccc2)c2ccccc2)OC1n1cc(F)c(=O)[nH]c1=O (stereo not given) | · | · | 59* | · | 40* | · | 14 | PfGluPho conf=-3
Cc1cc(C)c(NC(=O)Cn2c(-c3nonc3N)nc3ccccc32)c(C)c1 | 7 | · | · | 0 | · | · | ·
C=CCn1c(SCc2c(C)noc2C)nc2cc(C(=O)O)ccc2c1=O | 5 | · | -13 | 20 | -8 | -1 | ·
CC(C)c1nc2oc3c(NCC4CCCO4)ncnc3c2c2c1COC(C)(C)C2 (stereo not given) | · | 10 | 66* | · | 40* | -15 | 63 | PfGluPho conf=37
Cc1cc2c(=O)n(CC(=O)N3CCN(C4CCCCC4)C(=O)C3)cnc2s1 | 4 | · | · | 4 | · | · | ·
O=C(c1ccccc1)c1n[nH]c(-c2ccccc2)cc1=O | 3 | -26 | -3 | 29 | -42 | -6 | 16
CC(C)CNC(=O)COC(=O)CNC(=O)c1cc(Cl)cc([N+](=O)[O-])c1 | 6 | 7 | 15 | 12 | -52 | -5 | -24
CC(=O)C1=C(O)C(=O)N(CCNCCO)C1c1ccc(N(C)C)cc1 (stereo not given) | 6 | · | · | 13 | · | · | ·
Cc1nc([N+](=O)[O-])c(Br)n1Cc1ccc(Cl)c(Cl)c1 | 10 | -5 | 6 | -4 | 35 | -10 | 54
Cn1c(=O)c2c(nc(SCC(=O)NCc3ccccc3)n2C)n(C)c1=O | 18 | · | · | -10 | · | · | ·
O=C1C=CC(=O)c2c(O)c(N3CCN(CCOCCO)CC3)c(Br)c(O)c21 | · | · | 115* | · | 46* | · | 11 | PfGluPho conf=87*;Diaphorase 10uM=61*;Diaph ctr 30uM=53*
O=C1C(Cl)=C(NCCc2ccccc2)C(=O)c2ccccc21 | · | · | 97* | · | 53* | · | 59 | PfGluPho conf=80*;Diaphorase 10uM=2;Diaph ctr 30uM=-2
CCOc1ccc(N)c(SSc2cc(OCC)ccc2N)c1 | · | 67* | 68* | · | -42 | · | -27 | PfGluPho conf=45
